Screening results deposited in PubChem by several laboratories.
Most compounds without a hit are left out; they make up all but 12% or so of the library.
bCat nuc transl – modulators of beta-catenin nuclear translocation, primary screen, imaging, HeLa cells, immunofluorescence, high-content; nuclear translocation activity, % at 5 µM; actives 0.3% (n = 190,000); AID 1665, 2009;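 active = nuclear translocation activity above 50% at 5 µM, with a well cell count of 50 or more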;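 note: per-cell ratio of nuclear to cytoplasmic median beta-catenin stain intensity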
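System: Human HeLa cells, endogenous beta-catenin | Compound dosing: 5 µM primary, 0.02–20 µM confirmation | Timing: 24 h compound exposure at 37°C, 5% CO2 | Measured by: Fluorescence imaging of beta-catenin antibody stain plus DAPI | Read-out basis: % activation of per-cell nuclear versus cytoplasmic median beta-catenin signal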
Dynein cargo inh – inhibitors of GR-EGFP nuclear translocation, primary screen, dynein cargo transport inhibitor project, imaging, high-content, 3617.4 mouse cells. AID 1381, 2008. test concentration mostly 20 µM; stimulated with dexamethasone, 1 µM; hits give low values. actives 0.47% (n = 220,000). z-score, hits read low;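 active = plate z-score of nuclear minus cytoplasmic receptor signal below a set negative limit, without overly bright fluorescence or cell loss, cut at about -3.5 in these data, passing the limit was not always enough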;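 note: z-score of nuclear minus cytoplasmic ring GR-EGFP intensity difference per well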
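Buffer or medium: tetracycline-free induction medium containing charcoal-stripped FBS / Reagent: dexamethasone agonist, 1.0 µM final, for 30 min / Technique: automated 10x imaging of fixed Hoechst-stained cells / Times: induction 48 h, compound 1 h, agonist 30 min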
MT stabilizer – microtubule stabilizers in HeLa cells, primary screen, imaging, high-content imaging. HeLa tubulin immunostaining HCS, 24 h; share of cells brighter than vehicle mean+2SD. % tubulin-high responders, % at 10 µM. actives 0.83% (n = 200,000);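 active = plate Z-score above 3 for both tubulin-high and condensed-nucleus cell shares, with cell loss under 80%, at 10 µM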;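 note: anti alpha tubulin signal scored within the nucleus-defined area of each cell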
L major viab – Leishmania major promastigote growth inhibition, primary screen; Leishmania major promastigotes, resazurin fluorescence viability; inhibition, % at 10 µM; actives 9% (n = 200,000); AID 1063, 2008; in the data active = inhibition above about 50%;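 note: promastigotes grown with compound for 44 hours at 28 °C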
Autophagy HCS – autophagy modulators in MEF cells, primary screen, imaging, high-content, MEF GFP-LC3; MEF GFP-LC3 puncta imaging; test concentration mostly 10 µM; calls only at 10 µM (by protocol); actives 0.98% (n = 190,000); AID 463193, 2010;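 active = percentage of spot-positive cells more than 3 SD above its plate mean, without a fluorescence outlier flag or 80% toxicity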
CHOP inhibitor – inhibitors of CHOP promoter induction, primary screen, cell-based, unfolded protein response, luciferase reporter. AID 2732, 2010. actives 3.8% (n = 220,000). inhibition, % at 10 µM. CHO-K1 CHOP-promoter luciferase, tunicamycin-induced, 15-18 h;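 active = compounds that reduced the stress-induced luciferase reporter signal by more than about 70% of percent inhibition, limit read from the data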
Numbers stand for hits; i = inactive; ? = inconclusive; nt = no result given; + = active, no number.

SMILES	bCat nuc transl	Dynein cargo inh	MT stabilizer	L major viab	Autophagy HCS	CHOP inhibitor
CN(/N=C/c1ccc(C(C)(C)C)cc1)C1=NCCN1	i	i	i	56	i	i
Cc1ccc2c(CN3CCN(S(=O)(=O)/C=C/c4ccccc4)CC3)cc(=O)oc2c1	i	i	i	i	i	i
CC1CN(CC(O)COc2ccc(C(C)C)cc2)CC(C)O1 (centres undefined)	nt	i	i	92	i	i
CC(CCc1ccccc1)NC(=O)c1cccs1 (centres undefined)	i	i	i	i	i	i
COc1ccc(N(CC(=O)Nc2ccc3c(c2)OCO3)S(=O)(=O)c2ccc(F)cc2)cc1	i	i	i	i	+	i
Cc1ccc(CNCc2cccnc2)s1	i	i	i	66	i	i
CCN1CCc2c(sc(NC(=O)Nc3ccc(Cl)c(Cl)c3)c2C(N)=O)C1	i	i	i	i	?	70.3
CC(=O)N1CCc2cc(S(=O)(=O)NCCN3CCC(C)CC3)ccc21	nt	i	i	58.4	i	i
CSc1c(SCc2ccccc2)cnn(-c2ccccc2)c1=O	nt	i	i	i	i	i
Cc1cccc(C)c1NC(=O)COC(=O)c1ccc(N2CCCC2)c([N+](=O)[O-])c1	i	i	i	i	i	80
Cc1cc(-n2nc(C)cc2C)n2nc(C)c(-c3ccc(Cl)cc3)c2n1	i	i	i	i	i	i
Cc1cccc(NC(=O)NNC(=O)c2cc(-c3ccccc3Cl)nc3ccccc23)c1	nt	i	i	i	i	i
CCOc1ccc(Cl)cc1CN1CCOCC1	i	i	i	i	i	i
CCOc1ccc(OCC)c(NC(=O)Nc2ccc3c(c2)N(C)C(=O)CS3)c1	i	i	i	67	nt	i
COc1cccc(NC(=S)NCc2ccncc2)c1	i	i	i	68	i	i
O=C(N/N=C/c1ccncc1)c1cccc(S(=O)(=O)Nc2ccc(Cl)cc2)c1	i	i	nt	nt	nt	i
COC(=O)c1ccc(OC(=O)c2cccnc2)cc1	i	i	i	i	i	i
COc1ccc(Nc2nc(Cl)nc(Nc3ccc(OC)cc3)n2)cc1	i	i	i	i	i	71
Cc1ccc(N(C(=O)Cn2nnc3ccccc32)C(C(=O)NCc2ccccc2)c2ccccn2)cc1 (centres undefined)	i	i	i	i	i	i
OC(COCc1ccc(Cl)cc1)CN1CCN(CC(O)COCc2ccc(Cl)cc2)CC1 (centres undefined)	i	i	i	99.6	i	88.1
Cc1ncsc1C(=O)N1N=C2/C(=C/c3ccccc3)CCCC2C1c1ccccc1 (centres undefined)	i	i	i	99	i	i
CCOC(=O)c1ccc(N=c2sc(C(=O)OC)cc(=O)n2Cc2ccc3c(c2)OCO3)cc1	i	i	i	100	i	i
CC(C)(C)N/N=C1\CC(c2ccccc2)Oc2ccccc21 (centres undefined)	i	i	i	i	i	72.9
OC(CNCc1ccc(Cl)cc1)(c1ccccc1)c1ccc(F)cc1 (centres undefined)	i	i	i	i	+	75
O=C(Nc1ccc(Cl)c([N+](=O)[O-])c1)Nc1nc2ccccc2s1	i	i	nt	nt	nt	92
SMILES	bCat nuc transl	Dynein cargo inh	MT stabilizer	L major viab	Autophagy HCS	CHOP inhibitor
Cc1cc(N/N=C/c2cccc(Br)c2)nc2ccccc12	i	i	i	61	i	i
O=[N+]([O-])c1ccccc1N/N=C\c1ccccc1Cl	i	nt	i	i	i	i
CS(=O)(=O)n1nc(-c2ccc(Cl)cc2)nc1N	i	i	i	i	i	i
Cc1ccc(NCC(=O)N/N=C\c2ccc[nH]2)cc1	i	i	nt	nt	nt	i
CCCC(C)C(=O)Nc1nc(C)c(-c2csc(Nc3cc(Cl)ccc3C)n2)s1 (centres undefined)	i	i	i	91	i	i
COc1ccc2nc(NC(C)=O)sc2c1	i	i	i	i	i	i
COc1ccc2c(c1)C(=O)N(c1ccccc1C)C(=O)C2(C)C	i	i	19.0	i	i	i
CCc1ccc(Nc2nnc(SCC(=O)N(C)CC(=O)Nc3ccccc3CC)s2)cc1	i	i	i	73	i	i
CCc1n[n+](CC(=O)c2ccccc2)c(N)s1	i	i	i	i	i	i
